Data published in ChEMBL document CHEMBL1667807, “Discovery of imidazo[1,2-b]pyridazines as IKKβ inhibitors. Part 2: improvement of potency in vitro and in vivo” (Bioorg Med Chem Lett, 2011).
Active and inactive are the calls of the source. The calls are words filed in the database; no cut-off is given here.

What was measured:
[1] = target: T1, Inhibitor of nuclear factor kappa-B kinase subunit beta (Homo sapiens, UniProt O14920); assay: Inhibition of purified His-tagged IKK-beta after 15 mins
T1 sequence (O14920 whole entry): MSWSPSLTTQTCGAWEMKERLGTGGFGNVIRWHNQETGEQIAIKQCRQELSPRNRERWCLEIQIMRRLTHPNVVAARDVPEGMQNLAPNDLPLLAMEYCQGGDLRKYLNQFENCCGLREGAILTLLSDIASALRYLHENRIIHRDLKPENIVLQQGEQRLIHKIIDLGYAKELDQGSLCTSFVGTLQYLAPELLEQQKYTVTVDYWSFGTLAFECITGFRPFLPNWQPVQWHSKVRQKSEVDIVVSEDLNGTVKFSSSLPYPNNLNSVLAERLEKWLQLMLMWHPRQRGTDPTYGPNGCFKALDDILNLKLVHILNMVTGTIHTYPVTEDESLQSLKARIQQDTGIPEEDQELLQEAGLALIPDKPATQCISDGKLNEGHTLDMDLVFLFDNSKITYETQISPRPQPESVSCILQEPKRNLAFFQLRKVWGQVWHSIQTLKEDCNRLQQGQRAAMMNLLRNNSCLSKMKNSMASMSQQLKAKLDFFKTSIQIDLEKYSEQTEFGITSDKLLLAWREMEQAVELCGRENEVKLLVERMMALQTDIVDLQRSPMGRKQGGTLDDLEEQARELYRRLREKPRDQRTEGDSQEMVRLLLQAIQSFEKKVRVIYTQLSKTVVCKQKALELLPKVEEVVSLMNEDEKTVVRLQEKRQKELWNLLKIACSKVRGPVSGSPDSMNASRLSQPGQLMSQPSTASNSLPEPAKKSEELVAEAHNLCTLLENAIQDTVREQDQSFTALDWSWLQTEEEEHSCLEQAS

Blood = assay: Antiinflammatory activity in BALB/c mouse whole blood assessed as inhibition of LPS-induced TNFalpha production by ELISA; type: functional, tissue-based
Procedure, shortened: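 Mouse whole blood cell suspension stimulated with LPS (medium-only control), incubated 4 h at 37 °C in 5% CO2. Plasma then separated by centrifugation at 4 °C and TNFα measured by ELISA. IC50 derived.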

[2] = Membrane permeability at pH 7.4 by PAMPA assay; type: ADME; conditions: read-out: permeability
Procedure, shortened: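 Parallel artificial membrane permeability assay run at pH 7.4. Effective permeability Pe reported in 10^-6 cm/s as the median of three tests.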

Mus musculus = assay: Antiinflammatory activity in BALB/c mouse assessed as inhibition of LPS-induced TNFalpha production at 30 mg/kg, po after 1 hr by ELISA; type: functional
Procedure, shortened: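 Male BALB/c mice (7–12 weeks old) dosed orally, vehicle 0.5% methyl cellulose. LPS 0.02 mg/kg in saline given i.v. 30 min after dosing. Plasma separated at 4 °C, stored at −20 °C, and TNFα quantified by ELISA. Percent inhibition recorded.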

Plasma = assay: Plasma concentration in BALB/c mouse at 30 mg/kg, po after 90 mins; type: ADME, organism-based; design: dose 30 mg/kg
Procedure, shortened: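 Plasma concentration of compound in mice measured 90 min after a 30 mg/kg oral dose.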

[3] = Metabolic stability of the compound in mouse liver microsomes assessed as compound remaining at 1 uM after 30 mins; type: ADME, Microsome; conditions: read-out: Stability
Procedure, shortened: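 Compound at 1 μM incubated 30 min with mouse liver microsomes at 0.1 mg/ml protein. Percent of parent compound remaining reported.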

[4] = target: Serine/threonine-protein kinase D3 (Homo sapiens) (UniProt O94806); assay: Inhibition of PKD3 at 0.2 uM
Sequence of Serine/threonine-protein kinase D3 (Homo sapiens) (O94806 whole entry, looked up): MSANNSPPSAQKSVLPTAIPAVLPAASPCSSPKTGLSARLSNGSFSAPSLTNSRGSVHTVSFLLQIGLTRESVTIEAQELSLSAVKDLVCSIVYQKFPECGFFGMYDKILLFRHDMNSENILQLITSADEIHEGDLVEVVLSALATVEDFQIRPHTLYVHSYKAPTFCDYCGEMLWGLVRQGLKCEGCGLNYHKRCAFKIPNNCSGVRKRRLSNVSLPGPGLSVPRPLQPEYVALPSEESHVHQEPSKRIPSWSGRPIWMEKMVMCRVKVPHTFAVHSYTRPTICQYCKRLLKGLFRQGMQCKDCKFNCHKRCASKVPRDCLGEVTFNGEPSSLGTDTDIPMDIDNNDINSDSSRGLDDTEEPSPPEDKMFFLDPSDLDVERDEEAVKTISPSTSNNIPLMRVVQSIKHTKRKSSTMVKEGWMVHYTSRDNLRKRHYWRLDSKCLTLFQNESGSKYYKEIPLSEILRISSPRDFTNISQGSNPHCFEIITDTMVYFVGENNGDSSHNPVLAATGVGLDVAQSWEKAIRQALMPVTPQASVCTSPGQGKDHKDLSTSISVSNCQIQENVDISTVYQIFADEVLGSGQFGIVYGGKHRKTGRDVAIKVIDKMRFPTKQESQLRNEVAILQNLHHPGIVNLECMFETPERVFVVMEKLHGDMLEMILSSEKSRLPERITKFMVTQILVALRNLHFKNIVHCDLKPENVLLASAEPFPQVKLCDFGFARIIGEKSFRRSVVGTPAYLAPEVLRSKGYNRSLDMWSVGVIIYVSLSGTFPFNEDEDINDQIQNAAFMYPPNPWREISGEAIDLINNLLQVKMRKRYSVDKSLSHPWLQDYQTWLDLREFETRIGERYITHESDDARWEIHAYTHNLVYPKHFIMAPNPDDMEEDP

[5] = target: ALK tyrosine kinase receptor (Homo sapiens) (UniProt Q9UM73); assay: Inhibition of ALK at 10 uM
Sequence of ALK tyrosine kinase receptor (Homo sapiens) (Q9UM73 19-1620 limits assumed): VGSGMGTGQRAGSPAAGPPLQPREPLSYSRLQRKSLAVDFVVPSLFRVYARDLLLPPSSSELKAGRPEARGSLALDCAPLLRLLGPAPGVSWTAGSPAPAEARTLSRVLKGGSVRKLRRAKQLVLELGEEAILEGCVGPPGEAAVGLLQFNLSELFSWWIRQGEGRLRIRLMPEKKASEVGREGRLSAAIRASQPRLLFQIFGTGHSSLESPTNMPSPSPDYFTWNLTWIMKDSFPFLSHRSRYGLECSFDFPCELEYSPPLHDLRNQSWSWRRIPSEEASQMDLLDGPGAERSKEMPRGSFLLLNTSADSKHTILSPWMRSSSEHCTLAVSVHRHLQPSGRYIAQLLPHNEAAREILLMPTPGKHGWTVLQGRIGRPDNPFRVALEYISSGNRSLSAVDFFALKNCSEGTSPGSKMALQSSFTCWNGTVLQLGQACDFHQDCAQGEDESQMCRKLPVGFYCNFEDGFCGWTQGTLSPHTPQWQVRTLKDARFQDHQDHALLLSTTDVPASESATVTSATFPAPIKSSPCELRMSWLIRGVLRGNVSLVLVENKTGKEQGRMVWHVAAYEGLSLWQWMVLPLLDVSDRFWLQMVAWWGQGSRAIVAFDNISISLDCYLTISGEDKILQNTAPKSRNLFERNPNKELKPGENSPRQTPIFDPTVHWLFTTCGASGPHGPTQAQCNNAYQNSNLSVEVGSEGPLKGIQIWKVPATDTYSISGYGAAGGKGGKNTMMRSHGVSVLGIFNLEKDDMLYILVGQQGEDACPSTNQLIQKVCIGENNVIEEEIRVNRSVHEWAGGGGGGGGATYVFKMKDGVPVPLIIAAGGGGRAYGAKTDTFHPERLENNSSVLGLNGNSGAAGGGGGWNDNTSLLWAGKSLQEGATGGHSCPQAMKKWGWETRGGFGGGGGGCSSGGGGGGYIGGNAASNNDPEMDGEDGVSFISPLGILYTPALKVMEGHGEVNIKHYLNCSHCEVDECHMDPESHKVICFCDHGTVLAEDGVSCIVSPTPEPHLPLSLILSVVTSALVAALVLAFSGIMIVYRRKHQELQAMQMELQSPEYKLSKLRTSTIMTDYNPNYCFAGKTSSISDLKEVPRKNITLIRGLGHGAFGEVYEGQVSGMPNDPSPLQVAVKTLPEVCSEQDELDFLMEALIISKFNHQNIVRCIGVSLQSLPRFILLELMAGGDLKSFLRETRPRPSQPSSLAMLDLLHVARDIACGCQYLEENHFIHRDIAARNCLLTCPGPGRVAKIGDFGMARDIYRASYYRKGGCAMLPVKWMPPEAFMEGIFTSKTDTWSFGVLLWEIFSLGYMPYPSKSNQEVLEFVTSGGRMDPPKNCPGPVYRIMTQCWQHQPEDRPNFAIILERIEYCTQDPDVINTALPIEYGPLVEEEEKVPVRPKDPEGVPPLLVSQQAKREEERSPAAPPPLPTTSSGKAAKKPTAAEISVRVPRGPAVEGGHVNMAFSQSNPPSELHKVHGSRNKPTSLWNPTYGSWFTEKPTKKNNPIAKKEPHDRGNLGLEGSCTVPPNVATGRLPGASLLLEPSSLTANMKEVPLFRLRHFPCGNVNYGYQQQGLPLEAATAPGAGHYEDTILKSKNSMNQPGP

[6] = target: Tyrosine-protein kinase JAK2 (Homo sapiens) (UniProt O60674); assay: Inhibition of JAK2 at 10 uM
Sequence of Tyrosine-protein kinase JAK2 (Homo sapiens) (O60674 whole entry): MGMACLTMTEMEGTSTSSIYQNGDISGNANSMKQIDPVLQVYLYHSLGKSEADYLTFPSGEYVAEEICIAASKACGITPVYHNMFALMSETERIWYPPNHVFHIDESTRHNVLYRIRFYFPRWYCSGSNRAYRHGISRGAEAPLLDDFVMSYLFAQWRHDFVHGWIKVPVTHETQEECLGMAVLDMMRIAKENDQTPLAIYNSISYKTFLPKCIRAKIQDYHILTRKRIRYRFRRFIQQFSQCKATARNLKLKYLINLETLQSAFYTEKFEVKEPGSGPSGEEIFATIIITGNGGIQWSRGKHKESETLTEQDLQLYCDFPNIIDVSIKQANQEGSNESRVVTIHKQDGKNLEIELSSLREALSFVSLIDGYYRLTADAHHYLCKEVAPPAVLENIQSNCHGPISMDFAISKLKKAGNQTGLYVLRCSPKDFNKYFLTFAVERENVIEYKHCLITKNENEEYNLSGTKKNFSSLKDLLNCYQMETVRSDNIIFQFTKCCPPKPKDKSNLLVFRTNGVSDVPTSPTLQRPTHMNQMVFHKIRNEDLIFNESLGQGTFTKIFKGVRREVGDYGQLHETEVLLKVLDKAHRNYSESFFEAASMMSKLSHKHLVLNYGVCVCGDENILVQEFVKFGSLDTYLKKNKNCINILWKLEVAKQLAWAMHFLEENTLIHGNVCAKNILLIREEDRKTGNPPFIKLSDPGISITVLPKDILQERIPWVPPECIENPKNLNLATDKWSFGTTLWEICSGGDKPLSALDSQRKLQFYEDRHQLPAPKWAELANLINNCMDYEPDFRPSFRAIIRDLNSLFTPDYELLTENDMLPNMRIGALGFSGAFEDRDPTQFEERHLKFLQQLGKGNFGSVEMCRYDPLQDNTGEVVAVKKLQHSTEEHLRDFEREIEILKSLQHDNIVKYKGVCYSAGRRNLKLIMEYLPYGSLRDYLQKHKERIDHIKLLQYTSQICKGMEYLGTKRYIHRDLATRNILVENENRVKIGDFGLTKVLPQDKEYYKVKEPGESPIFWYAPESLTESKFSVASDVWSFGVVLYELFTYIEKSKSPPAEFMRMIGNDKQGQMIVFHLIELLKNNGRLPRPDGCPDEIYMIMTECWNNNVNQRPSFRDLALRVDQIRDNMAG

[7] = target: T2, Serine/threonine-protein kinase D2 (Homo sapiens) (UniProt Q9BZL6); assay: Inhibition of PKD2 at 10 uM
T2 sequence (whole entry): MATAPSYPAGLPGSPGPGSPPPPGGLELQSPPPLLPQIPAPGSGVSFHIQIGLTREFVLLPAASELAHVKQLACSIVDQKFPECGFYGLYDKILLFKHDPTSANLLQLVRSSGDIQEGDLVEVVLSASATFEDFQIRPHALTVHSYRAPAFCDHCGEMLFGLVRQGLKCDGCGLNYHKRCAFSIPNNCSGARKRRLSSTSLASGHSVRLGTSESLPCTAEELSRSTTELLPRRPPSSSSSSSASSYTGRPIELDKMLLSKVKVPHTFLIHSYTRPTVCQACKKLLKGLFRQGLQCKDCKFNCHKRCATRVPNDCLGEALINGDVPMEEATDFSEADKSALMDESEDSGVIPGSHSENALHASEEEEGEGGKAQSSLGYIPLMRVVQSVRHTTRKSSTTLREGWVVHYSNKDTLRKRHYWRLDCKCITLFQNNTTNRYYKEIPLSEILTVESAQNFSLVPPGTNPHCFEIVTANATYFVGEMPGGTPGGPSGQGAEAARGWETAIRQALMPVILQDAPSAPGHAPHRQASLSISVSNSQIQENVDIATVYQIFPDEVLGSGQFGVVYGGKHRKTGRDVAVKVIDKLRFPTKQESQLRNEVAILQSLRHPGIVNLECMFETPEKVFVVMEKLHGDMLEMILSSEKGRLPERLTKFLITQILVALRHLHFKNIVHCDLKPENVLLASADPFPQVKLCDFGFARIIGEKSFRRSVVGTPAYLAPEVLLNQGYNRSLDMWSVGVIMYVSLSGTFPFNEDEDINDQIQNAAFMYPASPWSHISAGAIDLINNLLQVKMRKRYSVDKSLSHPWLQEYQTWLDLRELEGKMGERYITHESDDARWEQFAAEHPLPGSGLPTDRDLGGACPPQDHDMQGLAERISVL

CN(C[C@@H]1CCCN1)C(=O)c1ccc(-c2cnc3ccc(NCC4CC4)nn23)cc1
IC50 [1]: 97 nM
IC50 (Blood): 1900 nM
Papp [2]: 6.1 ×10⁻⁶ cm/s

O=C(c1ccc(-c2cnc3ccc(NCC4CC4)nn23)cc1)N(Cc1ccc(Cl)cc1)C[C@@H]1C[C@@H](F)CN1
IC50 [1]: 17 nM
IC50 (Blood): 1200 nM
Papp [2]: 39 ×10⁻⁶ cm/s
inhibition in vivo at 30 mg/kg (Mus musculus): 61%
Cp (Plasma): 0.45 µg/mL
remaining at 0.5 h, 1 µM [3]: 28%

O=C(c1ccc(-c2cnc3ccc(NCC4CC4)nn23)cc1)N(Cc1cccc(Cl)c1)C[C@@H]1C[C@@H](F)CN1
IC50 [1]: 17 nM
IC50 (Blood): 590 nM
Papp [2]: > 50 ×10⁻⁶ cm/s
inhibition in vivo at 30 mg/kg (Mus musculus): 40%
Cp (Plasma): 0.12 µg/mL
remaining at 0.5 h, 1 µM [3]: 7%

CCCN(C[C@@H]1C[C@@H](F)CN1)C(=O)c1ccc(-c2cnc3ccc(NCC4CC4)nn23)cc1
IC50 [1]: 16 nM
IC50 (Blood): 170 nM
Papp [2]: > 50 ×10⁻⁶ cm/s
inhibition in vivo at 30 mg/kg (Mus musculus): 52%
Cp (Plasma): 0.16 µg/mL
remaining at 0.5 h, 1 µM [3]: 33%

O=C(NC[C@@H]1C[C@@H](F)CN1)c1ccc(-c2cnc3ccc(NCC4CC4)nn23)cc1
IC50 [1]: 22 nM
IC50 (Blood): 570 nM
Papp [2]: 36 ×10⁻⁶ cm/s
inhibition [4]: 80%

O=C(c1ccc(-c2cnc3ccc(NCC4CC4)nn23)cc1)N(C/C=C/c1ccccc1)C[C@@H]1C[C@@H](F)CN1
IC50 [1]: 13 nM
IC50 (Blood): 950 nM
Papp [2]: > 50 ×10⁻⁶ cm/s

CCN(C[C@@H]1C[C@@H](F)CN1)C(=O)c1ccc(-c2cnc3ccc(NCC4CC4)nn23)cc1
IC50 [1]: 18 nM
IC50 (Blood): 230 nM
Papp [2]: 42 ×10⁻⁶ cm/s
inhibition in vivo at 30 mg/kg (Mus musculus): 32%
Cp (Plasma): 0.15 µg/mL
remaining at 0.5 h, 1 µM [3]: 33%

CN(C[C@@H]1C[C@@H](F)CN1)C(=O)c1ccc(-c2cnc3ccc(NCC4CC4)nn23)cc1
IC50 [1]: 42 nM
IC50 (Blood): 480 nM
Papp [2]: > 50 ×10⁻⁶ cm/s
inhibition in vivo at 30 mg/kg (Mus musculus): 26%
Cp (Plasma): 0.34 µg/mL
remaining at 0.5 h, 1 µM [3]: 50%

CO[C@H]1CN[C@H](CNC(=O)c2ccc(-c3cnc4ccc(NCC5CC5)nn34)cc2)C1
IC50 [1]: 71 nM
IC50 (Blood): 2700 nM
Papp [2]: < 2 ×10⁻⁶ cm/s

O=C(c1ccc(-c2cnc3ccc(NCC4CC4)nn23)cc1)N(C[C@@H]1C[C@@H](F)CN1)c1ccccc1
IC50 [1]: 7300 nM

CN(C)CCNC(=O)c1ccc(-c2cnc3ccc(NCC4CC4)nn23)cc1
IC50 (Blood): 800 nM
Papp [2]: > 50 ×10⁻⁶ cm/s
inhibition in vivo at 30 mg/kg (Mus musculus): 10%
Cp (Plasma): 0.39 µg/mL
remaining at 0.5 h, 1 µM [3]: 71%

O=C(c1ccc(-c2cnc3ccc(NCC4CC4)nn23)cc1)N(CCO)C[C@@H]1C[C@@H](F)CN1
IC50 [1]: 15 nM
IC50 (Blood): 680 nM
Papp [2]: 15 ×10⁻⁶ cm/s

CO[C@H]1CCN[C@@H]1CNC(=O)c1ccc(-c2cnc3ccc(NCC4CC4)nn23)cc1
IC50 [1]: 23 nM
IC50 (Blood): 2100 nM
Papp [2]: 6.5 ×10⁻⁶ cm/s

O=C(O)CN(C[C@@H]1C[C@@H](F)CN1)C(=O)c1ccc(-c2cnc3ccc(NCC4CC4)nn23)cc1
IC50 [1]: 110 nM
IC50 (Blood): 3900 nM
Papp [2]: 14 ×10⁻⁶ cm/s

O=C(NC[C@@H]1CCCN1)c1ccc(-c2cnc3ccc(NCC4CC4)nn23)cc1
IC50 (Blood): 6800 nM
Papp [2]: < 2 ×10⁻⁶ cm/s
inhibition (Mus musculus): inactive
Cp (Plasma): 0.0075 µg/mL
remaining at 0.5 h, 1 µM [3]: 77%
inhibition [5]: > 90%
inhibition [6]: > 90%
inhibition [7]: > 90%

O=C(O)c1ccc(CN(C[C@@H]2C[C@@H](F)CN2)C(=O)c2ccc(-c3cnc4ccc(NCC5CC5)nn34)cc2)cc1
IC50 [1]: 17 nM
IC50 (Blood): > 10000 nM
Papp [2]: < 2 ×10⁻⁶ cm/s

O=C(c1ccc(-c2cnc3ccc(NCC4CC4)nn23)cc1)N(Cc1ccccc1)C[C@@H]1C[C@@H](F)CN1
IC50 [1]: 12 nM
IC50 (Blood): 400 nM
Papp [2]: > 50 ×10⁻⁶ cm/s

O=C(NC[C@H]1NCC[C@@H]1F)c1ccc(-c2cnc3ccc(NCC4CC4)nn23)cc1
IC50 [1]: 21 nM
IC50 (Blood): 1200 nM

CC(=O)Nc1ccc(CN(C[C@@H]2C[C@@H](F)CN2)C(=O)c2ccc(-c3cnc4ccc(NCC5CC5)nn34)cc2)cc1
IC50 [1]: 15 nM
IC50 (Blood): 2700 nM
Papp [2]: < 2 ×10⁻⁶ cm/s
